Measured values from ChEMBL document CHEMBL2016552, “Pyrazine-based Syk kinase inhibitors” (Bioorg Med Chem Lett, 2012).
In brackets after ≈: the same amount, converted by molar mass. Values belong to the molecule of their own block, whether it stands above or below them.

Assays:
LAD2 [1] = experiment: Inhibition of IgE-mediated human LAD2 cell degranulation assessed as beta-hexosaminidase release using p-nitrophenyl-N-acetyl-D-glucosamide as substrate preincubated for 30 mins measured 90 mins after substrate addition by spectrophotometric analysis
LAD2 [2] = experiment: Inhibition of IgE-mediated human LAD2 cell degranulation assessed as beta-hexosaminidase release using p-nitrophenyl-N-acetyl-D-glucosamide as substrate at 1 uM preincubated for 30 mins measured 90 mins after substrate addition by spectrophotometric analysis; type: functional
Procedure, shortened: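 LAD2 mast cells sensitised overnight (37°, 5% CO2) in StemPro-34 with 2 mM glutamine and 100 ng/ml SCF plus 100 ng/ml biotin-IgE. Cells washed into release buffer (0.025% BSA), 10,000/well, compound 30 min, then streptavidin 125 ng/ml for 30 min. Supernatants and freeze-thaw lysates incubated with 1 mM substrate (citrate, pH 4.5) 90 min at 37°C. Stopped with 0.4 M glycine pH 10.0; A405 read.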

[3] = molecular target: Calcium/calmodulin-dependent protein kinase type II subunit delta (Homo sapiens) (UniProt Q13557); conditions: 1 uM
[4] = molecular target: Tyrosine-protein kinase BTK (Homo sapiens) (UniProt Q06187); conditions: 1 uM
[5] = molecular target: Tyrosine-protein kinase JAK3 (Homo sapiens) (UniProt P52333); conditions: 1 uM
[6] = molecular target: Tyrosine-protein kinase Yes (Homo sapiens) (UniProt P07947); conditions: 1 uM
[7] = molecular target: MAP kinase-activated protein kinase 5 (Homo sapiens) (UniProt Q8IW41); conditions: 1 uM
[8] = molecular target: Serine/threonine-protein kinase Chk1 (Homo sapiens) (UniProt O14757); conditions: 1 uM
[9] = molecular target: Macrophage colony-stimulating factor 1 receptor (Homo sapiens) (UniProt P07333); conditions: 1 uM
[10] = molecular target: Dual specificity mitogen-activated protein kinase kinase 6 (Homo sapiens) (UniProt P52564); conditions: 1 uM
[11] = molecular target: ALK tyrosine kinase receptor (Homo sapiens) (UniProt Q9UM73); conditions: 1 uM
[12] = molecular target: Protein kinase C beta type (Homo sapiens) (UniProt P05771); conditions: 1 uM
[13] = molecular target: Tyrosine-protein kinase HCK (Homo sapiens) (UniProt P08631); conditions: 1 uM
[14] = molecular target: Focal adhesion kinase 1 (Homo sapiens) (UniProt Q05397); conditions: 1 uM
[15] = Aqueous solubility of the compound at pH 7.4; type: physicochemical
[16] = molecular target: Glycogen synthase kinase-3 alpha (Homo sapiens) (UniProt P49840); conditions: 1 uM
[17] = molecular target: Tyrosine-protein kinase ZAP-70 (Homo sapiens) (UniProt P43403); conditions: 1 uM
[18] = molecular target: Hepatocyte growth factor receptor (Homo sapiens) (UniProt P08581); conditions: 1 uM
[19] = molecular target: High affinity nerve growth factor receptor (Homo sapiens) (UniProt P04629); conditions: 1 uM
[20] = molecular target: T1, Tyrosine-protein kinase Lyn (Homo sapiens, UniProt P07948); experiment: Inhibition of human Lyn
[21] = Apparent permeability across apical to basolateral side in human Caco2 cells; type: ADME, cell-based; conditions: Caco-2
[22] = molecular target: Tyrosine-protein kinase SYK (Homo sapiens, UniProt P43405); experiment: Inhibition of human recombinant […] using poly-GT as substrate and [33P]ATP after 40 mins by beta counting
CHO = experiment: Cytotoxicity against CHO cells; type: cell-based, Cricetulus griseus; conditions: chinese hamster
[23] = Lipophilicity, log D of the compound at pH 7.4; type: physicochemical; conditions: buffer
[24] = molecular target: Tyrosine-protein kinase ITK/TSK (Homo sapiens) (UniProt Q08881); conditions: 1 uM
[25] = molecular target: Proto-oncogene tyrosine-protein kinase receptor Ret (Homo sapiens) (UniProt P07949); conditions: 1 uM
[26] = molecular target: Serine/threonine-protein kinase pim-1 (Homo sapiens) (UniProt P11309); conditions: 1 uM
[27] = molecular target: Proto-oncogene tyrosine-protein kinase Src (Homo sapiens) (UniProt P12931); conditions: 1 uM
[28] = molecular target: Cyclin-dependent kinase 1/cyclin B1 (Homo sapiens) (UniProt P06493+P14635); conditions: 1 uM
[29] = molecular target: Vascular endothelial growth factor receptor 1 (Homo sapiens) (UniProt P17948); conditions: 1 uM
[30] = molecular target: Ribosomal protein S6 kinase alpha-6 (Homo sapiens) (UniProt Q9UK32); conditions: 1 uM
[31] = molecular target: Glycogen synthase kinase-3 beta (Homo sapiens) (UniProt P49841); conditions: 1 uM
[32] = molecular target: Inhibitor of nuclear factor kappa-B kinase subunit beta (Homo sapiens) (UniProt O14920); conditions: 1 uM
[33] = molecular target: Tyrosine-protein kinase Lck (Homo sapiens) (UniProt P06239); conditions: 1 uM
[34] = molecular target: Tyrosine-protein kinase Fyn (Homo sapiens) (UniProt P06241); conditions: 1 uM
[35] = molecular target: Tyrosine-protein kinase JAK2 (Homo sapiens) (UniProt O60674); conditions: 1 uM
[36] = Apparent permeability across basolateral to apical side in human Caco2 cells; type: ADME, cell-based; conditions: Caco-2
[37] = molecular target: Rho-associated protein kinase 2 (Homo sapiens) (UniProt O75116); conditions: 1 uM
[38] = molecular target: Receptor-type tyrosine-protein kinase FLT3 (Homo sapiens) (UniProt P36888); conditions: 1 uM
[39] = molecular target: 3-phosphoinositide-dependent protein kinase 1 (Homo sapiens) (UniProt O15530); conditions: 1 uM
[40] = molecular target: T1, Tyrosine-protein kinase Lyn; conditions: 1 uM
[41] = molecular target: Protein kinase C epsilon type (Homo sapiens) (UniProt Q02156); conditions: 1 uM
[42] = molecular target: Casein kinase I isoform delta (Homo sapiens) (UniProt P48730); conditions: 1 uM
[43] = molecular target: Mitogen-activated protein kinase kinase kinase 7 (TAK1) (Homo sapiens) (UniProt O43318); conditions: 1 uM
[44] = molecular target: Mitogen-activated protein kinase 10 (Homo sapiens) (UniProt P53779); conditions: 1 uM
[45] = molecular target: Protein-tyrosine kinase 2-beta (Homo sapiens) (UniProt Q14289); conditions: 1 uM
[46] = molecular target: Tyrosine-protein kinase Fgr (Homo sapiens) (UniProt P09769); conditions: 1 uM
[47] = molecular target: Tyrosine-protein kinase receptor UFO (Homo sapiens) (UniProt P30530); conditions: 1 uM
[48] = molecular target: Protein kinase C gamma type (Homo sapiens) (UniProt P05129); conditions: 1 uM
[49] = molecular target: Aurora kinase A (Homo sapiens) (UniProt O14965); conditions: 1 uM
[50] = molecular target: Fibroblast growth factor receptor 3 (Homo sapiens) (UniProt P22607); conditions: 1 uM

Tyrosine-protein kinase Lck (Homo sapiens), sequence (P06239 2-509 limits assumed): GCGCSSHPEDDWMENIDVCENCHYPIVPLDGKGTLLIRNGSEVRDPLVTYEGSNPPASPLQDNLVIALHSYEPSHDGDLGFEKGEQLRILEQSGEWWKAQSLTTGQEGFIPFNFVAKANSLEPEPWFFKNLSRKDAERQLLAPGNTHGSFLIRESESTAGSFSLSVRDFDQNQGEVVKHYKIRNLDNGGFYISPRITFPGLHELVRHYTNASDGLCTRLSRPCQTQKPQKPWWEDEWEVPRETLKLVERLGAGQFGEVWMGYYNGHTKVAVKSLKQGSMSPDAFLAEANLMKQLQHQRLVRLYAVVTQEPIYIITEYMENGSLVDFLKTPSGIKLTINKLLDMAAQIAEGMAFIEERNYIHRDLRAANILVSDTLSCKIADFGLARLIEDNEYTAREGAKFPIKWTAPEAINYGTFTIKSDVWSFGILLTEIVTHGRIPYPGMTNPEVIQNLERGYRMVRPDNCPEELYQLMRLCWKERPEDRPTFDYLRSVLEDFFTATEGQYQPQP
Tyrosine-protein kinase Fyn (Homo sapiens), sequence (P06241 2-537 limits assumed): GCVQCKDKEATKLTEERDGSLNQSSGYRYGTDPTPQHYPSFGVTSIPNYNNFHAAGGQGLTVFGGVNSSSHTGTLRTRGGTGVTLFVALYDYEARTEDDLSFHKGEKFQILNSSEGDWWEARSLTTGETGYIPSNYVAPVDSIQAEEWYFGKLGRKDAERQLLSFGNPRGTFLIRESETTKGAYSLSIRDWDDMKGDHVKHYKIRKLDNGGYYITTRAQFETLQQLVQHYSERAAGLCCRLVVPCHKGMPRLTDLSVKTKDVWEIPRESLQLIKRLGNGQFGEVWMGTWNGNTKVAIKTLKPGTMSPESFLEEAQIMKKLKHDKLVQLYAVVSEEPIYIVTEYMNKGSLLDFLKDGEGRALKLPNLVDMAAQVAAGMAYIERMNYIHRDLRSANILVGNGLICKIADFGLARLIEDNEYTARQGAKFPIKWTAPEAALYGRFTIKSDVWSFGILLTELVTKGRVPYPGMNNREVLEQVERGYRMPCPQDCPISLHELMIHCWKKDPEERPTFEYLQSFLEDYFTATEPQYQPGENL
Protein kinase C epsilon type (Homo sapiens), sequence (Q02156 whole entry, canonical isoform): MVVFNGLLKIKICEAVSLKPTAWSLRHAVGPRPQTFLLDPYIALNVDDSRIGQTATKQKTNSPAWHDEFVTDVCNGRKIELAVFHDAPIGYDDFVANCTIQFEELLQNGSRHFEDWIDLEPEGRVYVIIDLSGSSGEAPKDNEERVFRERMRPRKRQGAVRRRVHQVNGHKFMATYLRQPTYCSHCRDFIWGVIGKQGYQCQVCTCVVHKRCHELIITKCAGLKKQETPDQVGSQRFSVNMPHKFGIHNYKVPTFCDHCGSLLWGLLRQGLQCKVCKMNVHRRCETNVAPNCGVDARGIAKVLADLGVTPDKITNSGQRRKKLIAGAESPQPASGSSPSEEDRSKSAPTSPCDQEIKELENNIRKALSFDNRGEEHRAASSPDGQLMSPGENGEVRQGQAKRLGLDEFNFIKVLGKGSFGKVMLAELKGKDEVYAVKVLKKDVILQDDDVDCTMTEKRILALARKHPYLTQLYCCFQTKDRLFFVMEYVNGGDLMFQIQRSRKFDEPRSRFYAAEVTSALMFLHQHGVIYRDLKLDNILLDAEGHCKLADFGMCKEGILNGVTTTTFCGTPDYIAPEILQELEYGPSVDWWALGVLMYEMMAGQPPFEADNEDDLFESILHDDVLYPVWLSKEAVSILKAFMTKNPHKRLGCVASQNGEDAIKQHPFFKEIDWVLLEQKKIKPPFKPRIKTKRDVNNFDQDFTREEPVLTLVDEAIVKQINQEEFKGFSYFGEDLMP
Rho-associated protein kinase 2 (Homo sapiens), sequence (O75116 whole entry, looked up): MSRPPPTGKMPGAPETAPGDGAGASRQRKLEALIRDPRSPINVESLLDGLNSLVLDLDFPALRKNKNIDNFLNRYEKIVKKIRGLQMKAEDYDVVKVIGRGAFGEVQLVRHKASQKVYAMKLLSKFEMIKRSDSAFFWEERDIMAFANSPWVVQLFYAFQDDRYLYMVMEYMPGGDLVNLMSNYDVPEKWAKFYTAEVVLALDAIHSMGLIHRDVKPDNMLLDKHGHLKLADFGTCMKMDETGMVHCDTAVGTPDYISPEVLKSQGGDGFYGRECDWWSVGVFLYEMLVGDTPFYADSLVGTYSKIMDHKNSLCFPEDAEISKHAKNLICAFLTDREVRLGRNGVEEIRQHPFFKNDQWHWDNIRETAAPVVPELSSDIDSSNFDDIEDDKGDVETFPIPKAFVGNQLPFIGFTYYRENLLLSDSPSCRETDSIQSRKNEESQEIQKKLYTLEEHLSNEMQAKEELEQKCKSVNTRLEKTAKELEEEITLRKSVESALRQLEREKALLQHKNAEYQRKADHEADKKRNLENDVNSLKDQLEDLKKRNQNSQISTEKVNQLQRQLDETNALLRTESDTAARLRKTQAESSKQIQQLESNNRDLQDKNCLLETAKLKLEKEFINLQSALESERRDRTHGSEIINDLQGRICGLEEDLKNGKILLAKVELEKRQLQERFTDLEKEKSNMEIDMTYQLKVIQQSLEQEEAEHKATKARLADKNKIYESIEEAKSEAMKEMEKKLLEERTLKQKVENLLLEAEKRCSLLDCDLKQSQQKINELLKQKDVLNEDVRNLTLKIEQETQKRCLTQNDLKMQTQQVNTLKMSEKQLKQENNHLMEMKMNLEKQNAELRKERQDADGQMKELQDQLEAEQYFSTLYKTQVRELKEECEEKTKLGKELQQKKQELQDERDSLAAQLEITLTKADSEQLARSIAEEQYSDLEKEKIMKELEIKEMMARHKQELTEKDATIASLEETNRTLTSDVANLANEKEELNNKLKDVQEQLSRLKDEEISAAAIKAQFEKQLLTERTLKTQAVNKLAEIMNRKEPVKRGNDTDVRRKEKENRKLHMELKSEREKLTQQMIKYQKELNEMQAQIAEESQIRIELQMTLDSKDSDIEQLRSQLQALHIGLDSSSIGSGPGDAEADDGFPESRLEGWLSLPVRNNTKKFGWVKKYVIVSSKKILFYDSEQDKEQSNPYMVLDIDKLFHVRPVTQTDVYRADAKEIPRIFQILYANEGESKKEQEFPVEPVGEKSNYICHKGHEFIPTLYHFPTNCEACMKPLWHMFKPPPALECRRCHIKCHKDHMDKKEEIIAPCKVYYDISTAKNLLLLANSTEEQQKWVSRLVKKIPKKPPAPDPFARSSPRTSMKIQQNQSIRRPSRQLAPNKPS
Inhibitor of nuclear factor kappa-B kinase subunit beta (Homo sapiens), sequence (O14920 whole entry): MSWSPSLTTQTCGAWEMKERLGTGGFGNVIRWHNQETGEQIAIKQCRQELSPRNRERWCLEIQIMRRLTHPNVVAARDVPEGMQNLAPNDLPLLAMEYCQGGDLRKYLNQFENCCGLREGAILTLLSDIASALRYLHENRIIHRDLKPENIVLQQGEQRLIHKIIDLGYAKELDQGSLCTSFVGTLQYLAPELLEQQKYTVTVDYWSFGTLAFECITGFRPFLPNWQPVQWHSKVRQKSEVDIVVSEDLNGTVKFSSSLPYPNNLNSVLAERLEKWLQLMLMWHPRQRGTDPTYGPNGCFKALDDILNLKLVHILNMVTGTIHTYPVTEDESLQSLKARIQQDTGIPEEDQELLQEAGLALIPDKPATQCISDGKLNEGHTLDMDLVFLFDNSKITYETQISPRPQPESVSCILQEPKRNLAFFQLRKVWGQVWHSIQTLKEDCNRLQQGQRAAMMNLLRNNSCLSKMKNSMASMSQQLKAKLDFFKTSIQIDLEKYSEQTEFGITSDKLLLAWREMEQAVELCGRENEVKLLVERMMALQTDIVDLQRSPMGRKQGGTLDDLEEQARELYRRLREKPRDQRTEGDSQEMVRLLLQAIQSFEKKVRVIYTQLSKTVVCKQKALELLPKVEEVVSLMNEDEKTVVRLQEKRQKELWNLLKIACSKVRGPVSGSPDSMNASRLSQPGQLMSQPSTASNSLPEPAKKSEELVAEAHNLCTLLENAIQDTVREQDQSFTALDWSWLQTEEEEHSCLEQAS
High affinity nerve growth factor receptor (Homo sapiens), sequence (P04629 33-796 limits assumed): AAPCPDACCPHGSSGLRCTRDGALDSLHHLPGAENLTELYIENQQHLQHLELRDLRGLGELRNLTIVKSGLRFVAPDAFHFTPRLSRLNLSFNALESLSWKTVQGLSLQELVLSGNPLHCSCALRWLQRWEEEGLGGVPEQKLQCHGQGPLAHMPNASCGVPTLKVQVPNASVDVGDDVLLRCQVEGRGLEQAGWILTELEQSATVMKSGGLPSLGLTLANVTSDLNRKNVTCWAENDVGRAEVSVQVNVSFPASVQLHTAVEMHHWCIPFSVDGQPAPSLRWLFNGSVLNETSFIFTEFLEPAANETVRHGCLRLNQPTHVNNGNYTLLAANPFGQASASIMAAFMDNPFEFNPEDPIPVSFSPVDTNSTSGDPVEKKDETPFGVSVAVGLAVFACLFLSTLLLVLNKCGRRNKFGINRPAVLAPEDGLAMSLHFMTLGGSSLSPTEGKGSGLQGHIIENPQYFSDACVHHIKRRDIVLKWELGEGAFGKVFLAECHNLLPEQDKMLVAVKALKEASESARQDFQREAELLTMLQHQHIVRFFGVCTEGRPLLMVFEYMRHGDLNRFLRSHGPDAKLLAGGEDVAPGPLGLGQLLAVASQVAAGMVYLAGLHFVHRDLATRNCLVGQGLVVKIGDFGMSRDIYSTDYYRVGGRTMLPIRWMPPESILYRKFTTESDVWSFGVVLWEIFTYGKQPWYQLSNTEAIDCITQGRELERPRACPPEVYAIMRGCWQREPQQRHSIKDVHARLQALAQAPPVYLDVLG
Serine/threonine-protein kinase pim-1 (Homo sapiens), sequence (P11309 whole entry, looked up): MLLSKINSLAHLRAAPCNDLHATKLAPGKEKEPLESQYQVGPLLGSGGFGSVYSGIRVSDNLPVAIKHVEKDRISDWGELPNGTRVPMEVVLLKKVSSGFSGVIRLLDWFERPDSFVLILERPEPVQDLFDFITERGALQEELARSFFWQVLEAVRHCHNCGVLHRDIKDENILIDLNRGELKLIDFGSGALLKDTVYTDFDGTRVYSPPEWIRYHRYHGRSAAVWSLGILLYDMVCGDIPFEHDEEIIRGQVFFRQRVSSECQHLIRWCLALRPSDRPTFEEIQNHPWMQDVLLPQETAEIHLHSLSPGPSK

SMILES: NCCn1cc(-c2cccc(-c3cnc(N)c(C(=O)N[C@H]4C5CC6CC4C[C@@](O)(C6)C5)n3)c2)cn1
IC50 (LAD2 [1]): 1000 nM

SMILES: CC(C)(NC(=O)c1nc(-c2ccc3cn[nH]c3c2)cnc1N)C1CCNCC1
IC50 (LAD2 [1]): 860 nM

SMILES: CC(C)(NC(=O)c1nc(-c2ccc3c(c2)NC(=O)C3)cnc1N)C1CCNCC1
inhibition at 1 µM (LAD2 [2]): 10%

SMILES: Cn1cc(-c2cccc(-c3cnc(N)c(C(=O)N[C@H]4C5CC6CC4C[C@@](O)(C6)C5)n3)c2)cn1
inhibition [3]: < 50%
inhibition [4]: < 50%
inhibition [5]: > 50%
inhibition [6]: > 50%
inhibition [7]: < 50%
inhibition [8]: < 50%
inhibition [9]: > 50%
inhibition [10]: < 50%
inhibition [11]: > 50%
inhibition [12]: < 50%
inhibition [13]: > 50%
inhibition [14]: < 50%
solubility [15]: 25 µg/mL (≈ 56.2 µM)
inhibition [16]: > 50%
inhibition [17]: < 50%
inhibition [18]: < 50%
inhibition [19]: > 50%
IC50 [20]: 325 nM
Papp A→B [21]: 28 ×10⁻⁶ cm/s
IC50 [22]: 40 nM
Activity (CHO): Non-toxic
logD [23]: 1.5
inhibition [24]: < 50%
inhibition [25]: > 50%
inhibition [26]: > 50%
inhibition [27]: > 50%
inhibition [28]: > 50%
inhibition [29]: > 50%
inhibition [30]: > 50%
inhibition [31]: < 50%
inhibition [32]: < 50%
inhibition [33]: > 50%
inhibition [34]: > 50%
inhibition [35]: > 50%
Papp B→A [36]: 13 ×10⁻⁶ cm/s
inhibition [37]: < 50%
inhibition [38]: > 50%
inhibition [39]: < 50%
inhibition [40]: > 50%
inhibition [41]: < 50%
inhibition [42]: < 50%
inhibition [43]: < 50%
inhibition [44]: < 50%
inhibition [45]: < 50%
inhibition [46]: > 50%
inhibition [47]: > 50%
inhibition [48]: < 50%
inhibition [49]: > 50%
inhibition [50]: > 50%
IC50 (LAD2 [1]): 90 nM

SMILES: Cn1cc(-c2cccc(-c3cnc(N)c(C(=O)NC(C)(C)C4CCNCC4)n3)c2)cn1
IC50 (LAD2 [1]): 550 nM

SMILES: Nc1ncc(-c2cccc(-c3cnn(CC(=O)O)c3)c2)nc1C(=O)N[C@H]1C2CC3CC1C[C@@](O)(C3)C2
inhibition at 1 µM (LAD2 [2]): 43%

SMILES: CC(C)(NC(=O)c1nc(-c2cccc3cn[nH]c23)cnc1N)C1CCNCC1
inhibition at 1 µM (LAD2 [2]): 48%

SMILES: COc1cncc(-c2cccc(-c3cnc(N)c(C(=O)NC(C)(C)C4CCNCC4)n3)c2)c1
inhibition at 1 µM (LAD2 [2]): 65%

SMILES: CC(C)(NC(=O)c1nc(-c2cccc(OC(F)(F)F)c2)cnc1N)C1CCNCC1
IC50 (LAD2 [1]): 1100 nM

SMILES: Cn1cc(-c2cccc(-c3cnc(N)c(C(=O)N[C@H]4C5CC6CC4C[C@](O)(C6)C5)n3)c2)cn1
IC50 [22]: 20 nM
IC50 (LAD2 [1]): 120 nM

SMILES: CC(C)(NC(=O)c1nc(-c2cccc(-c3ccc(N)nc3)c2)cnc1N)C1CCNCC1
Papp B→A [36]: 2.38 ×10⁻⁶ cm/s
IC50 (LAD2 [1]): 560 nM

SMILES: CS(=O)(=O)Nc1cccc(-c2cnc(N)c(C(=O)N3CCC(O)CC3)n2)c1
IC50 [22]: > 50000 nM

SMILES: COc1cccc(-c2cnc(N)c(C(=O)NC(C)(C)C3CCNCC3)n2)c1
IC50 (LAD2 [1]): 1960 nM

SMILES: Nc1ncc(-c2ccc3cn[nH]c3c2)nc1C(=O)N[C@H]1C2CC3CC1C[C@](O)(C3)C2
IC50 (LAD2 [1]): 400 nM

Now from value to molecule:

IC50 (LAD2 [1]): 150 nM
SMILES: Cc1cc(-c2cnn(C)c2)cc(-c2cnc(N)c(C(=O)N[C@H]3C4CC5CC3C[C@@](O)(C5)C4)n2)c1

IC50 (LAD2 [1]): 110 nM
SMILES: CCn1cc(-c2cccc(-c3cnc(N)c(C(=O)N[C@H]4C5CC6CC4C[C@@](O)(C6)C5)n3)c2)cn1

IC50 (LAD2 [1]): 180 nM
SMILES: COCCn1cc(-c2cccc(-c3cnc(N)c(C(=O)N[C@H]4C5CC6CC4C[C@@](O)(C6)C5)n3)c2)cn1

IC50 (LAD2 [1]): 180 nM
SMILES: CCn1cc(-c2cccc(-c3cnc(N)c(C(=O)N[C@H]4C5CC6CC4C[C@](O)(C6)C5)n3)c2)cn1

IC50 (LAD2 [1]): 140 nM
SMILES: COc1cc(-c2cnn(C)c2)cc(-c2cnc(N)c(C(=O)N[C@H]3C4CC5CC3C[C@@](O)(C5)C4)n2)c1

IC50 (LAD2 [1]): 120 nM
SMILES: Nc1ncc(-c2cccc(-c3cnn(CCO)c3)c2)nc1C(=O)N[C@H]1C2CC3CC1C[C@@](O)(C3)C2

IC50 (LAD2 [1]): 100 nM
SMILES: Nc1ncc(-c2cccc(-c3cn[nH]c3)c2)nc1C(=O)N[C@H]1C2CC3CC1C[C@@](O)(C3)C2

IC50 (LAD2 [1]): 140 nM
SMILES: Nc1ncc(-c2cccc(-c3cnn(CCO)c3)c2)nc1C(=O)N[C@H]1C2CC3CC1C[C@](O)(C3)C2

IC50 (LAD2 [1]): 170 nM
SMILES: CCCn1cc(-c2cccc(-c3cnc(N)c(C(=O)N[C@H]4C5CC6CC4C[C@@](O)(C6)C5)n3)c2)cn1

IC50 (LAD2 [1]): 140 nM
SMILES: Nc1ncc(-c2cccc(-c3cnn(CC(F)(F)F)c3)c2)nc1C(=O)N[C@H]1C2CC3CC1C[C@@](O)(C3)C2

IC50 (LAD2 [1]): 180 nM
SMILES: Nc1ccc(-c2cccc(-c3cnc(N)c(C(=O)N[C@H]4C5CC6CC4C[C@@](O)(C6)C5)n3)c2)cn1

IC50 (LAD2 [1]): 160 nM
SMILES: NC(=O)Cn1cc(-c2cccc(-c3cnc(N)c(C(=O)N[C@H]4C5CC6CC4C[C@@](O)(C6)C5)n3)c2)cn1

IC50 (LAD2 [1]): 220 nM
SMILES: CC(C)n1cc(-c2cccc(-c3cnc(N)c(C(=O)N[C@H]4C5CC6CC4C[C@@](O)(C6)C5)n3)c2)cn1

IC50 (LAD2 [1]): 120 nM
SMILES: Nc1ncc(-c2ccc3cn[nH]c3c2)nc1C(=O)N[C@H]1C2CC3CC1C[C@@](O)(C3)C2
